The structures appear in SMILES notation.

From ChEMBL document CHEMBL1132226, “1,2,5-Oxadiazole N-oxide derivatives and related compounds as potential antitrypanosomal drugs: structure-activity relationships” (1999) come the findings set out here.

For one assay, the system named is Trypanosoma cruzi. The assay is described as follows: (§1) The compound was tested in vitro for antitrypanosomal activity against Trypanosoma cruzi epimastigotes at a dose of 25 uM. Type of assay: functional. Put shortly:
(§2)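 T. cruzi Tulahuen 2 epimastigotes were grown at 28 °C in axenic BHI-tryptose medium with 10% fetal calf serum. Inocula came from a 10-day stationary culture, starting at 1 × 10⁶ cells/mL. Compound was added from a DMSO stock before inoculation, with final DMSO ≤0.4%; controls had 0.4% DMSO and no drug. Growth was read as A600 daily. Percent inhibition = {1 − [(Ap − A0p)/(Ac − A0c)]} × 100, using day-5 versus day-0 absorbances. Values are the mean of three experiments.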
`CCCCCCNC(=O)c1ccc2nonc2c1` had an inhibition at 25 µM of 10%. On the same count and under the same terms, then `CCCCNC(=O)c1ccc2nonc2c1`, with 0%.

In another assay the test system is Trypanosoma cruzi. In words: In vitro antitrypanosomal activity against Trypanosoma cruzi epimastigotes at dose 25 uM. Type of assay: functional. The essentials:
as §2
In turn, `CCCCCCNC(=O)N/N=C/c1c(-c2ccccc2)no[n+]1[O-]` returned an inhibition at 25 µM of 53%. The same measure, in the same setting: then `[O-][n+]1onc(-c2ccccc2)c1CNCCCN1CCOCC1`, with 38%; and `CCCCNC(=O)c1ccc2no[n+]([O-])c2c1`, with 90%; and `CN(C)CCCNC(=O)c1ccc2no[n+]([O-])c2c1`, with 15%. Still for that read-out and setting: then `Cc1c(CNCCCN2CCCCC2)no[n+]1[O-]`, with 0%; and `CCCCNC(=O)N/N=C/c1c(-c2ccccc2)no[n+]1[O-]`, with 17%; and `CN(C)CCCNC(=O)N/N=C/c1ccc2no[n+]([O-])c2c1`, with 11%. On to `CCN(CC)CCCNCc1c(-c2ccccc2)no[n+]1[O-]`, for which at 25 µM the inhibition was 22%. Molecule `O=C(NCCCN1CCOCC1)c1ccc2no[n+]([O-])c2c1` gave an inhibition at 25 µM of 19%.

In turn, `CCCCCCNC(=O)N/N=C/c1ccc2no[n+]([O-])c2c1` gave an inhibition at 25 µM of 55%. Molecule `CCCCCCNC(=O)c1ccc2no[n+]([O-])c2c1` showed an inhibition at 25 µM of 79%. `CCN(CC)CCCNC(=O)c1ccc2no[n+]([O-])c2c1` yielded an inhibition at 25 µM of 17%. Take `CCN(CC)CCCNC(=O)N/N=C/c1ccc2no[n+]([O-])c2c1`: the inhibition at 25 µM amounted to 8%. Consider `CCCCNC(=O)N/N=C/c1ccc2nonc2c1`, for which the inhibition at 25 µM was 0%. `CCCCNC(=O)NNCc1ccc2no[n+]([O-])c2c1`: the inhibition at 25 µM is 55%. The molecule `Cc1c(CNCCCN2CCOCC2)no[n+]1[O-]` yielded an inhibition at 25 µM of 0%. Same read-out and setting: then `CCCCNC(=O)N/N=C/c1ccc2no[n+]([O-])c2c1`, with 45%; and `O=C(NCCCN1CCCCC1)c1ccc2no[n+]([O-])c2c1`, with 45%; and `CCCCNC(=O)N/N=C/c1ccc2c(c1)[n+]([O-])cc[n+]2[O-]`, with 23%.

`CCCCNC(=O)N/N=C/c1c(C)[n+]([O-])c2ccccc2[n+]1[O-]` showed an inhibition at 25 µM of 6%. Molecule `CCCCNC(=O)N/N=C/c1no[n+]([O-])c1C` yielded an inhibition at 25 µM of 0%. On the same count and under the same terms, then `CCCCNCc1ccc2no[n+]([O-])c2c1`, with 21%.

With `CCCCNC(=O)N/N=C/c1ccc2c(c1)[n+]([O-])c(C#N)c(N)[n+]2[O-]`, at 25 µM the inhibition was 17%. Still for that read-out and setting: the figure for `CCCCCCNC(=O)N/N=C/c1no[n+]([O-])c1C` is 3%; for `CCCCNC(=O)N/N=C/c1ccc2c(c1)[n+]([O-])c(C)c(C)[n+]2[O-]` it is 0%.

In a further assay the test system is Trypanosoma cruzi. Described as §1.
In turn, `CC1CS(=O)(=O)CCN1/N=C/c1ccc([N+](=O)[O-])o1` (stereo not drawn) [NIFURTIMOX] showed an inhibition at 25 µM of 100%.

In general, inhibition refers to the percentage by which the read-out fell short of the control. The low end stands for a weak effect, the high end for a strong effect.
